Like-named read-outs stand apart in the source and are kept apart here.
Legend:
U937 cells [1] = experiment: Cell growth assay; format: cell-based, human; conditions: for IC50: Homo sapiens, U-937, read-out: IC50p (50% inhibition of cell proliferation)
How it was run: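 U937 cells seeded at 5×10^4 cells/ml in RPMI 1640 with 10% FBS and 2 mM glutamine, then grown with graded test compound levels at 37 °C, 5% CO2. Hemocytometer counts on days 3–5, trypan blue viability. IC50p taken from a day-3 inhibition-versus-concentration plot. Efflux arm: MRP inhibitor at 10 μM added with test compound (145 or 13 μM final), counted day 4, two quadruplicate experiments, paired t-test.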

K562 cells = experiment: Cell growth assay; format: cell-based, human; conditions: for IC50: Homo sapiens, K562, read-out: IC50p (50% inhibition of cell proliferation); for % of inhibition of cell proliferation: 4th day
U937 cells [2] = conditions: cited from earlier work
leucine aminopeptidase = conditions: cited from earlier work

| SMILES | antiproliferative effect on U937 cells (U937 cells [1]; U937, 10 μM) | IC50 (K562 cells) | % of inhibition of cell proliferation (K562 cells; K562, 580 μM bestatin or 26 μM actinonin + verapamil (30 μM)) | IC50 (U937 cells [1]) | IC50 (U937 cells [2]; read-out: IC50p, ref 3) | IC50 (U937 cells [2]; read-out: IC50p, ref 6, 12) | IC50 (U937 cells [2]; read-out: IC50p, ref 11) | % of inhibition of cell proliferation (K562 cells; K562, 580 μM bestatin or 26 μM actinonin + MK-571 (10 μM)) | % of inhibition of cell proliferation (K562 cells; K562, 580 μM bestatin or 26 μM actinonin + MK-571 (30 μM)) | change of IC50p with time of incubation (K562 cells; K562, 3rd, 4th and 5th days, Fig. 1) | Ki (leucine aminopeptidase) | % of inhibition of cell proliferation (U937 cells [1]; U937, 145 μM bestatin or 13 μM actinonin + MK-571 (10 μM), 4th day) |
| --- | --- | --- | --- | --- | --- | --- | --- | --- | --- | --- | --- | --- |
| COc1ccc(CCN(C)CCCC(C#N)(c2ccc(OC)c(OC)c2)C(C)C)cc1OC (centres unmarked) [Verapamil, verapamil] | exhibits an antiproliferative effect |  |  |  |  |  |  |  |  |  |  |  |
| CCCCC[C@H](CC(=O)NO)C(=O)N[C@H](C(=O)N1CCC[C@H]1CO)C(C)C [Actinonin] |  | 19 µM | 78.0±6.6% | 11 µM |  |  |  |  |  |  |  |  |
| CC(C)C[C@H](NC(=O)[C@@H](O)[C@H](N)Cc1ccccc1)C(=O)O [Bestatin] |  | 466 µM |  | 108 µM | 58 µM | ~150 µM | 8 µM | 66.0±3.7% | 73.6±3.4% | increased significantly | 0.02 µM | 87.4±4.1% |

— paper PMC7127609 (Cancer Letters, 2002)
